Measured values from PMC6290999 (Journal of controlled release : official journal of the …, 2017).

Legend:
Pin1 [1] = target: T1, Pin1 (Homo sapiens, UniProt Q13526); assay: Western blotting of Pin1 and its substrates in HCC cells; type: cell-based; conditions: 72 h; for Pin1 expression: 20 μM ATRA
In short: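 PIN1-shRNA or scrambled-shRNA HuH7 and PLC lines were made by lentiviral transduction with 1 μg/mL puromycin selection. Lysates prepared in RIPA and quantified by BCA, run on SDS-PAGE and transferred to PVDF. Blocked in 5% milk, probed with anti-Pin1 (1:3000) then HRP secondary, detected by chemiluminescence; β-actin as loading control.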

HuH7 cells [2] = assay: Cell viability assay; type: cell-based, human; conditions: 0 to 40 μM ATRA; 24 h, 48 h, 72 h
In short: (§1)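 Seeded in 96-well plates at 3000 (HuH7) or 6000 (PLC) cells/well in DMEM or MEM with 10% FBS and cultured overnight. Treated with blank PLLA particles, free drug or drug-loaded PLLA particles; untreated control. MTT (5 mg/mL stock) added for 3 h, formazan dissolved in DMSO, absorbance read at 490 nm. Viability = OD sample/OD control × 100; IC50 calculated from inhibition rates.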

PLC cells = assay: Cell viability assay; type: cell-based, human; conditions: 0 to 40 μM ATRA; 24 h, 48 h, 72 h
In short: as §1

[3] = tested on: normal human liver L-02 cells; assay: Cell viability assay; type: cell-based; conditions: even at 20 μM
shV–HuH7 cells = assay: Cell viability assay; type: cell-based, human; conditions: 20 μM, 72 h
shPin1–HuH7 cells = assay: Cell viability assay; type: cell-based, human; conditions: 20 μM
shV–PLC cells = assay: Cell viability assay; type: cell-based, human; conditions: 20 μM; 24 h, 48 h, 72 h
In short: (§2)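 Stable lines made by lentiviral pLKO.1 shRNA (PIN1 or scrambled) produced in 293T with pVSVG, pREV and pMDL helpers. PLC cells were infected, selected with 1 μg/mL puromycin and checked by Western blot. Viability read by MTT: 3 h incubation, DMSO solubilisation, 490 nm, expressed as OD sample/OD control × 100.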

shPin1–PLC cells = assay: Cell viability assay; type: cell-based, human; conditions: 20 μM; 24 h, 48 h, 72 h
In short: as §2

HuH7 cells [4] = assay: Focus formation assay; type: cell-based, human; conditions: 72 h treatment, then 10~14 days; vs control cells
In short: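 HuH7 seeded at 500 or 2000 cells/well in 12- or 6-well plates, cultured overnight, then treated 72 h with blank PLLA particles, free drug or drug-loaded PLLA particles. Medium then replaced and cells grown 10~14 days. Fixed and stained with 0.5% methylene blue in methanol; colonies above 50 cells counted. Focus area given as % of untreated control; triplicates.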

HuH7 cells [5] = assay: Cell cycle and apoptosis analysis; type: cell-based, human; conditions: 10 μM and 20 μM ATRA, 72 h
In short: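 HuH7 seeded at 0.9 × 10⁴ cells/cm², cultured overnight, then given blank PLLA particles (0.25 mg/mL), free drug (10 and 20 μM) or drug-loaded PLLA particles (10 and 20 μM drug) for 72 h; untreated cells as control. Trypsinised cells fixed in 70% ethanol (4°C, 2 h), stained with propidium iodide (30 min, 37°C, dark) using a kit, then analysed by flow cytometry.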

Pin1 [6] = target: T1, Pin1; assay: Pin1 and substrate expression in xenograft tumors; type: in vivo, BALB/c nu/nu mice; conditions: immunofluorescence staining, 3 weeks treatment
In short: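 Male nude mice carried subcutaneous hind-limb HuH7 xenografts (4 × 10⁶ cells) and were treated for three weeks. Frozen tumour sections (10 μm) fixed in acetone 10 min, permeabilised and blocked with 1% Triton X-100 plus 10% donkey serum for 40 min. Primary antibodies (PIN1, Ki67) applied 24 h at 4°C, secondary 1 h at room temperature, DAPI nuclear stain.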

[7] = Weight of mice in xenograft experiment; type: in vivo, BALB/c nu/nu mice; conditions: 3 weeks treatment
In short: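 Male BALB/c nu/nu mice bore subcutaneous hind-limb HuH7 xenografts (4 × 10⁶ cells) and were randomised at about 50 mm³. Groups received saline, free drug (ethanol diluted in corn oil), blank PLLA particles, slow-release pellet, or drug-loaded particles in saline. Dosing was i.p. at 15 mg/kg drug, twice weekly for three weeks. Body weight recorded weekly.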

[8] = under physiological conditions ref 41; cited from earlier work

T1 sequence (Q13526 whole entry): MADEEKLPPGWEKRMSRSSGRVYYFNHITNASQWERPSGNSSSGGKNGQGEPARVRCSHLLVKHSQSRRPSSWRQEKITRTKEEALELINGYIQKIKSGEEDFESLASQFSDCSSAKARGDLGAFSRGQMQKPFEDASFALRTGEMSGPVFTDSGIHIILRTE

## CC1=C(/C=C/C(C)=C/C=C/C(C)=C/C(=O)O)C(C)(C)CCC1 [ATRA, all-trans retinoic acid]
Pin1 [1]; HuH7 and PLC cells, 5-20 μM ATRA
  Expression of Pin1 and its substrates (β-catenin, c-JUN, NF-κB, Cyclin D1, CDK2, CDK6): obvious dose-dependent down-regulations
Pin1 [1]; shPin1–HuH7 and shPin1–PLC cells
  Pin1 expression: did not affect
Pin1 [1]; shV–HuH7 and shV–PLC cells
  Pin1 expression: significantly down-regulated
HuH7 cells [2]
  Inhibition on HuH7 cell viability: Dose-dependent inhibition
PLC cells
  Inhibition on PLC cell viability: dose-dependent inhibition
[3]
  Inhibition on viability of L-02 cells: no significant inhibition
shV–HuH7 cells
  Decrease of cell viability: approximately 36%
shV–HuH7 cells; 24 h, 48 h
  Inhibition on cell viability: very significant (p < 0.001) time-dependent inhibition
shPin1–HuH7 cells; 24 h and 48 h
  Decrease of cell viability: did not decrease cell viability
shPin1–HuH7 cells; 72 h
  Reduction of cell viability: about 15%
shV–PLC cells
  Inhibition on cell viability: significant time-dependent inhibition
shPin1–PLC cells
  Decrease of cell viability: did not decrease cell viability
HuH7 cells [4]
  Number and area of foci: significant dose-dependent reductions
HuH7 cells [5]
  Apoptosis: did not induce significant apoptosis
  Proportion of cells in G0/G1 phase: significantly increased
  Proportion of cells in G2/M phase: decreased
Pin1 [6]
  Expression of Pin1 and Ki67 in tumors vs saline group: did not induce obvious changes
[7]
  Weights of mice vs saline group: did not induce significant changes
[8]
  Aqueous solubility: 0.21 µM
